Here are results for 1 molecule from ChEMBL document CHEMBL3877308, “Design, synthesis and in vitro biological evaluation of oligopeptides targeting E. coli type I signal peptidase (LepB)” (Bioorg Med Chem, 2017).

The target in series [1] is Signal peptidase I (Escherichia coli K-12) (UniProt P00803). The experiment in a line: Inhibition of full length Escherichia coli His6-tagged LepB expressed in Escherichia coli C43(DE3) assessed as residual activity at 6.25 uM using dabcyl-VEVGGTATAGAFSRPGLE-(EDANS) as substrate preincubated for 10 mins followed by substrate addition measured for 2 hrs by FRET assay relative to control. In a few lines:
(§1)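 Enzyme came from the membrane fraction, extracted with 1% reduced Triton X-100 and purified by metal-chelation chromatography in 0.5% detergent. FRET pair was dabcyl acceptor and EDANS donor. EcLepB (final about 50 nM) was pre-incubated with compound 10 min at 22 °C. Reaction was then run with 8 µM substrate, following the linear fluorescence increase at 22 °C for 2 h.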

Series [2] concerns Escherichia coli. Description: Antibacterial activity against Escherichia coli D22 harboring lpxC mutant after 16 to 20 hrs by broth microdilution assay. Type of series: functional. In a few lines: (§2)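 Broth microdilution MIC in cation-adjusted Mueller-Hinton II medium, following EUCAST and CLSI guidelines; tested on a panel of Gram-negative strains plus S. aureus ATCC 29213 (wild-type).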
In general terms: Dilution methods test growth across graded concentrations, often in twofold steps.

Series [3] concerns the target Signal peptidase I (Escherichia coli K-12) (UniProt P00803). The experiment in a line: Inhibition of full length Escherichia coli His6-tagged LepB expressed in Escherichia coli C43(DE3) assessed as residual activity at 100 uM using dabcyl-VEVGGTATAGAFSRPGLE-(EDANS) as substrate preincubated for 10 mins followed by substrate addition measured for 2 hrs by FRET assay relative to control. The method, boiled down: as §1

Series [4] concerns Escherichia coli. The experiment in a line: Antibacterial activity against Escherichia coli CH3130 harboring tolC deletion mutant after 16 to 20 hrs by broth microdilution assay. Type of series: functional. The method, boiled down: as §2
The nature of series [5]: Cytotoxicity against human HepG2 cells assessed as reduction in cell viability after 72 hrs by fluorescein diacetate dye based fluorometric microculture assay. Type of series: toxicity. In a few lines: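 FMCA on HepG2 cells read at 72 h. Survival index (%) is fluorescence in test wells as percent of control cultures, with blank values subtracted. IC50 was obtained by non-linear regression of log concentration-effect curves.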

Series [6] has as its system Pseudomonas aeruginosa. Description: Antibacterial activity against wild type Pseudomonas aeruginosa PAO750 harboring efflux defective mutant after 16 to 20 hrs by broth microdilution assay. Type of series: functional. In a few lines: as §2
Series [7] has as its target Signal peptidase I (Escherichia coli K-12, UniProt P00803). The experiment in a line: Inhibition of full length Escherichia coli His6-tagged LepB expressed in Escherichia coli C43(DE3) using dabcyl-VEVGGTATAGAFSRPGLE-(EDANS) as substrate preincubated for 10 mins followed by substrate addition measured for 2 hrs by FRET assay. In a few lines: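 Enzyme extracted from the membrane fraction with 1% reduced Triton X-100 and purified by metal-chelation chromatography in 0.5% detergent. Enzyme (final ~50 nM) was pre-incubated with compound for 10 min at 22 °C. The linear rise in EDANS donor fluorescence (dabcyl acceptor) was then followed at 22 °C for 2 h. IC50 came from non-linear regression of sigmoidal rate-versus-concentration curves.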

Series [8] has as its target Signal peptidase I (Escherichia coli K-12) (UniProt P00803). Description: Inhibition of full length Escherichia coli His6-tagged LepB expressed in Escherichia coli C43(DE3) assessed as residual activity at 0.0244 uM using dabcyl-VEVGGTATAGAFSRPGLE-(EDANS) as substrate preincubated for 10 mins followed by substrate addition measured for 2 hrs by FRET assay relative to control. In a few lines:
as §1

Series [9] deals with Klebsiella pneumoniae. Description: Antibacterial activity against wild type Klebsiella pneumoniae […] after 16 to 20 hrs by broth microdilution assay. In kind it is functional. The method, boiled down: (§3)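 MIC by broth microdilution in cation-adjusted Mueller-Hinton II medium, following EUCAST and CLSI guidelines; panel of Gram-negative strains plus S. aureus ATCC 29213.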

In series [10] the test system is Pseudomonas aeruginosa. Description: Antibacterial activity against wild type Pseudomonas aeruginosa PAO1 after 16 to 20 hrs by broth microdilution assay. In kind it is functional. The method, boiled down: as §3
Series [11] concerns the target Signal peptidase I (Escherichia coli K-12) (UniProt P00803). Description: Inhibition of full length Escherichia coli His6-tagged LepB expressed in Escherichia coli C43(DE3) assessed as residual activity at 3.13 uM using dabcyl-VEVGGTATAGAFSRPGLE-(EDANS) as substrate preincubated for 10 mins followed by substrate addition measured for 2 hrs by FRET assay relative to control. In a few lines:
as §1

Series [12] shares this target. Description: Inhibition of full length Escherichia coli His6-tagged LepB expressed in Escherichia coli C43(DE3) assessed as residual activity at 25 uM using dabcyl-VEVGGTATAGAFSRPGLE-(EDANS) as substrate preincubated for 10 mins followed by substrate addition measured for 2 hrs by FRET assay relative to control. In a few lines:
as §1

For series [13] the target is unchanged. The experiment in a line: Inhibition of full length Escherichia coli His6-tagged LepB expressed in Escherichia coli C43(DE3) assessed as residual activity at 0.195 uM using dabcyl-VEVGGTATAGAFSRPGLE-(EDANS) as substrate preincubated for 10 mins followed by substrate addition measured for 2 hrs by FRET assay relative to control. The method, boiled down:
as §1

The target is the same in series [14]. The experiment in a line: Inhibition of full length Escherichia coli His6-tagged LepB expressed in Escherichia coli C43(DE3) assessed as residual activity at 0.391 uM using dabcyl-VEVGGTATAGAFSRPGLE-(EDANS) as substrate preincubated for 10 mins followed by substrate addition measured for 2 hrs by FRET assay relative to control. The method, boiled down: as §1

Series [15] shares this target. The experiment in a line: Inhibition of full length Escherichia coli His6-tagged LepB expressed in Escherichia coli C43(DE3) at 100 uM using dabcyl-VEVGGTATAGAFSRPGLE-(EDANS) as substrate preincubated for 10 mins followed by substrate addition measured for 2 hrs by FRET assay relative to control. In a few lines:
as §1

Series [16] shares this target. The experiment in a line: Inhibition of full length Escherichia coli His6-tagged LepB expressed in Escherichia coli C43(DE3) assessed as residual activity at 50 uM using dabcyl-VEVGGTATAGAFSRPGLE-(EDANS) as substrate preincubated for 10 mins followed by substrate addition measured for 2 hrs by FRET assay relative to control. The method, boiled down: as §1
The target is the same in series [17]. Description: Inhibition of full length Escherichia coli His6-tagged LepB expressed in Escherichia coli C43(DE3) assessed as residual activity at 0.781 uM using dabcyl-VEVGGTATAGAFSRPGLE-(EDANS) as substrate preincubated for 10 mins followed by substrate addition measured for 2 hrs by FRET assay relative to control. The method, boiled down:
as §1

In series [18] the test system is Acinetobacter baumannii. The experiment in a line: Antibacterial activity against wild type Acinetobacter baumannii ATCC 19606 after 16 to 20 hrs by broth microdilution assay. Type of series: functional. In a few lines:
as §3

The test system of series [19] is Escherichia coli. Description: Antibacterial activity against wild type Escherichia coli ATCC 25922 after 16 to 20 hrs by broth microdilution assay. In kind it is functional. The method, boiled down: as §3
The target of series [20] is Signal peptidase I (Escherichia coli K-12) (UniProt P00803). The experiment in a line: Inhibition of full length Escherichia coli His6-tagged LepB expressed in Escherichia coli C43(DE3) assessed as residual activity at 1.56 uM using dabcyl-VEVGGTATAGAFSRPGLE-(EDANS) as substrate preincubated for 10 mins followed by substrate addition measured for 2 hrs by FRET assay relative to control. The method, boiled down:
as §1

Series [21] shares this target. Description: Inhibition of full length Escherichia coli His6-tagged LepB expressed in Escherichia coli C43(DE3) assessed as residual activity at 0.0977 uM using dabcyl-VEVGGTATAGAFSRPGLE-(EDANS) as substrate preincubated for 10 mins followed by substrate addition measured for 2 hrs by FRET assay relative to control. The method, boiled down:
as §1

In series [22] the test system is Staphylococcus aureus. The experiment in a line: Antibacterial activity against wild type Staphylococcus aureus ATCC 29213 after 16 to 20 hrs by broth microdilution assay. Type of series: functional. In a few lines:
as §3

Series [23] has as its target Signal peptidase I (Escherichia coli K-12) (UniProt P00803). The experiment in a line: Inhibition of full length Escherichia coli His6-tagged LepB expressed in Escherichia coli C43(DE3) assessed as residual activity at 12.5 uM using dabcyl-VEVGGTATAGAFSRPGLE-(EDANS) as substrate preincubated for 10 mins followed by substrate addition measured for 2 hrs by FRET assay relative to control. The method, boiled down: as §1

Series [24] has the same target. The experiment in a line: Inhibition of full length Escherichia coli His6-tagged LepB expressed in Escherichia coli C43(DE3) assessed as residual activity at 0.0488 uM using dabcyl-VEVGGTATAGAFSRPGLE-(EDANS) as substrate preincubated for 10 mins followed by substrate addition measured for 2 hrs by FRET assay relative to control. The method, boiled down: as §1

Structures are written as SMILES. A value given as a limit tells only on which side of the number the result lay.

Chain of Signal peptidase I (Escherichia coli K-12) (P00803 whole entry): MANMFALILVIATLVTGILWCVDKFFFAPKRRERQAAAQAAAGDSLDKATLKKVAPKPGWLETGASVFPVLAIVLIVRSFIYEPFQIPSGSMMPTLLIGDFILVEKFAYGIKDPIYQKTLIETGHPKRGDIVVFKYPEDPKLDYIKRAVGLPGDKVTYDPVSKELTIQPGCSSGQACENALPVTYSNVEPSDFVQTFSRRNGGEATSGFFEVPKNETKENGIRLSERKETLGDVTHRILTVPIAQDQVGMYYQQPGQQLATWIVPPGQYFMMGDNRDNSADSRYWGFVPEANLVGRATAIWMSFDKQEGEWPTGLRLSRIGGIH
Chain of Signal peptidase I (P00803 whole entry): as above

Regarding `CC(O)[C@H](NC(=O)[C@@H]1CCCN1)C(=O)N[C@@H](C)C(=O)N[C@@H](CC(N)=O)C(=O)N[C@@H](C)B1O[C@@H]2C[C@@H]3C[C@@H](C3(C)C)[C@]2(C)O1` (single isomer, unassigned), the Activity in [1] turned out to be 85.8%; in series [3], 25.1%; in series [8] it was 92.7%; in series [11], 88.6%; in series [12], 56.9%; in series [13], 95.4%. Moreover, the Activity is 95% in series [14]; 35.6% in [16]; 95% in [17]; 90.7% in series [20]; 96% in series [21]; 67.2% in [23]. Moreover, the Activity in series [24] was determined as 96.7%. The MIC in series [2], in [4], in series [6], in [9], in [10] and in [18] was > 64 µg/mL in each case. Moreover, the MIC in series [19] and in series [22] was > 64 µg/mL throughout. The IC50 (commonly the concentration needed to halve the response being measured) at 72 h in series [5] is > 64 µM. For the same molecule, it took 26 µM to reach half-maximal inhibition in [7] (IC50). In series [15], the inhibition (as a rule, the drop in the measured response relative to a control, in per cent) was > 50%.
